The source of these data is ChEMBL document CHEMBL1149843, “Antimicrobial triterpenoids from Vladimiria muliensis” (2008).

Converted amounts (≈) assume the structure as drawn.

What all share (format): functional
One test concerns Pseudomonas aeruginosa. In words: Antimicrobial activity against Pseudomonas aeruginosa by broth microdilution method. Summed up: (§1)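 Bacteria were grown on MH agar at 37 °C for 24 h, then diluted to about 1 × 10^7 CFU/mL. Compounds were dissolved in DMSO. MIC was determined by broth microdilution as the lowest concentration with no growth by turbidity, with MTT absorbance read at 570 nm. Duplicates, repeated three times.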
A general note: Dilution methods test growth across graded concentrations, often in twofold steps.

A further test relates to Staphylococcus aureus. Briefly: Antimicrobial activity against Staphylococcus aureus by broth microdilution method. In a few lines: as §1
The subject of another test is Enterococcus faecalis. In words: Antimicrobial activity against Enterococcus faecalis by broth microdilution method. In a few lines: as §1
Another test has as its system Candida albicans. Briefly: Antimicrobial activity against Candida albicans by broth microdilution method. Summed up: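 C. albicans was grown on PDA agar at 28 °C for 48 h, then diluted to about 1 × 10^7 CFU/mL. Compounds were dissolved in DMSO. MIC was determined by broth microdilution as the lowest concentration with no growth by turbidity, with MTT absorbance read at 570 nm. Duplicates, repeated three times.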

The next test concerns Escherichia coli. In words: Antimicrobial activity against Escherichia coli by broth microdilution method. In a few lines:
as §1

The next test relates to Bacillus cereus. Briefly: Antimicrobial activity against Bacillus cereus by broth microdilution method. Summed up: as §1

For the compound `C[C@H]1[C@H](C)CC[C@]2(C)CC=C3[C@](C)([C@H]12)[C@H]1O[C@H]1[C@@H]1[C@@]2(C)CC[C@H](O)C(C)(C)[C@@H]2CC[C@@]31C`, the MIC in the test with Pseudomonas aeruginosa was 36.3 µM (≈ 16 µg/mL); in the test with Staphylococcus aureus it was 72.7 µM (≈ 32 µg/mL); in the test on Enterococcus faecalis it was 36.3 µM (≈ 16 µg/mL); against Candida albicans, 36.3 µM (≈ 16 µg/mL); in the test on Escherichia coli it was 36.3 µM (≈ 16 µg/mL); against Bacillus cereus, 72.7 µM (≈ 32 µg/mL).

As to `CC1COc2c(N3CCN(C)CC3)c(F)cc3c(=O)c(C(=O)O)cn1c23` (stereo unspecified) [OFLOXACIN], the MIC with Pseudomonas aeruginosa is 0.43 µM (≈ 0.155 µg/mL); against Staphylococcus aureus, 0.43 µM (≈ 0.155 µg/mL); with Enterococcus faecalis it was 0.86 µM (≈ 0.311 µg/mL); in the test on Escherichia coli, 0.43 µM (≈ 0.155 µg/mL); against Bacillus cereus, 0.86 µM (≈ 0.311 µg/mL).

For `CO[C@@H]1C[C@@]2(C)[C@@H]3[C@@H](C)[C@H](C)CC[C@]3(C)CC[C@]2(C)C2=C1[C@@]1(C)CC[C@H](OC(C)=O)C(C)(C)[C@@H]1C[C@H]2O`, the MIC in the test with Pseudomonas aeruginosa is 44.7 µM (≈ 23 µg/mL); in the test on Staphylococcus aureus, 89.5 µM (≈ 46.1 µg/mL); in the test with Enterococcus faecalis, 89.5 µM (≈ 46.1 µg/mL); in the test with Candida albicans, 89.5 µM (≈ 46.1 µg/mL); in the test with Escherichia coli it was 89.5 µM (≈ 46.1 µg/mL); against Bacillus cereus, 179 µM (≈ 92.1 µg/mL).

Consider `C[C@@H]1CC[C@]2(C)CC[C@]3(C)[C@@](O)(CC[C@@H]4[C@@]5(C)CC[C@H](O)C(C)(C)[C@@H]5CC[C@]43C)[C@]2(O)[C@H]1C`, for which the MIC came out at 140 µM (≈ 64.5 µg/mL) against Pseudomonas aeruginosa; 69.6 µM (≈ 32.1 µg/mL) in the test with Staphylococcus aureus; 50 µM (≈ 23 µg/mL) in the test with Enterococcus faecalis; 69.6 µM (≈ 32.1 µg/mL) in the test with Candida albicans; 140 µM (≈ 64.5 µg/mL) against Escherichia coli; 140 µM (≈ 64.5 µg/mL) in the test on Bacillus cereus.

On to `C[C@H]1[C@H](C)CC[C@]2(C)CC[C@]3(C)C(=C[C@@H](O)[C@@H]4[C@@]5(C)CCC(=O)C(C)(C)[C@@H]5CC[C@]43C)[C@H]12`, for which the MIC in the test with Pseudomonas aeruginosa worked out at 70.4 µM (≈ 31 µg/mL); against Staphylococcus aureus it was 35.2 µM (≈ 15.5 µg/mL); against Enterococcus faecalis, 35.2 µM (≈ 15.5 µg/mL); against Candida albicans it was 70.4 µM (≈ 31 µg/mL); against Escherichia coli it was 70.4 µM (≈ 31 µg/mL); with Bacillus cereus it was 70.4 µM (≈ 31 µg/mL).

`C[C@H]1[C@H](C)CC[C@]2(CO)CC[C@]3(C)C(=CC[C@@H]4[C@@]5(C)CC[C@H](O)C(C)(C)[C@@H]5CC[C@]43C)[C@H]12` [UVAOL]: the MIC amounted to 283 µM (≈ 125 µg/mL) against Pseudomonas aeruginosa; 70.1 µM (≈ 31 µg/mL) against Staphylococcus aureus; 142 µM (≈ 63.1 µg/mL) against Enterococcus faecalis; 283 µM (≈ 125 µg/mL) in the test on Candida albicans; 142 µM (≈ 63.1 µg/mL) against Escherichia coli; 283 µM (≈ 125 µg/mL) in the test with Bacillus cereus.

In the case of `C[C@H]1[C@H](C)CC[C@]2(C)CC[C@]3(C)C(=C[C@@H](O)[C@H]4[C@@]3(C)[C@H](O)C[C@@]35OO[C@@H](CC(=O)C3(C)C)[C@]45C)[C@H]12`, the MIC in the test on Pseudomonas aeruginosa is 31.9 µM (≈ 15.5 µg/mL); against Staphylococcus aureus, 14.9 µM (≈ 7.25 µg/mL); in the test with Enterococcus faecalis, 31.9 µM (≈ 15.5 µg/mL); against Candida albicans, 31.9 µM (≈ 15.5 µg/mL); in the test on Escherichia coli it was 31.9 µM (≈ 15.5 µg/mL); with Bacillus cereus it was 63.8 µM (≈ 31.1 µg/mL).

The MIC is the least concentration at which growth counts as inhibited. Read a low MIC as greater potency.
